Measurements reported in ChEMBL document CHEMBL1156112, “Discovery of 3-(1H-indol-3-yl)-4-[2-(4-methylpiperazin-1-yl)quinazolin-4-yl]pyrrole-2,5-dione (AEB071), a potent and selective inhibitor of protein kinase C isotypes” (J Med Chem, 2009).
Active and inactive are the calls of the source. The rule behind the calls is not given here.

How the values were obtained:
[1] = biological target: T1, Protein kinase C epsilon type (Homo sapiens, UniProt Q02156); assay: Inhibition of PKCepsilon by SPA
T1 sequence (Q02156 whole entry): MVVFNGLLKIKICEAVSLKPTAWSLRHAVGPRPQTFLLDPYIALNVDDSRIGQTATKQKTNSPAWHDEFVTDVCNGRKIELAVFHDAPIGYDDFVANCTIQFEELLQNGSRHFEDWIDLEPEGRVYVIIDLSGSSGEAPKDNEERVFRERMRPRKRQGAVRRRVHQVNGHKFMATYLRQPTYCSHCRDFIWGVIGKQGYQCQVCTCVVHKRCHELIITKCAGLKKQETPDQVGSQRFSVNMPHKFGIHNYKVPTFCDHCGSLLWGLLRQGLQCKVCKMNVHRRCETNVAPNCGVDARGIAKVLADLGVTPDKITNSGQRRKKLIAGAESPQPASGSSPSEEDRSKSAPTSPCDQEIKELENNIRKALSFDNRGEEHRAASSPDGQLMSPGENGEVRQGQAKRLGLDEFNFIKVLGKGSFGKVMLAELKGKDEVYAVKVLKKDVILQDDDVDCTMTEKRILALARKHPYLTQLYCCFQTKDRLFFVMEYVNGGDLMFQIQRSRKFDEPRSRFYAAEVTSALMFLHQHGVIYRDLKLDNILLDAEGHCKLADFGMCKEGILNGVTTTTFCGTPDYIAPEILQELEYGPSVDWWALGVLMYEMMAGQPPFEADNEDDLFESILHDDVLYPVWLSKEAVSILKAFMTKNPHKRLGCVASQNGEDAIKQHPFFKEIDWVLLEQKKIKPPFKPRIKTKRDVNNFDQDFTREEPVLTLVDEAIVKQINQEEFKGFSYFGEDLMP

[2] = biological target: Protein kinase C theta type (Homo sapiens, UniProt Q04759); assay: Inhibition of PKCtheta by SPA
[3] = Dissociation constant, pKa of the compound; assay type: physicochemical
[4] = species on record: Rattus norvegicus; assay: Immunosuppressive activity in rat localized graft-versus-host model; assay type: functional, organism-based
[5] = tested on: Cynomolgus monkey; assay: Prolongation of allograft survival in cynomolgus monkey renal allograft model; assay type: functional, organism-based; settings: Macaca fascicularis
[6] = AUC (0 to infinity) in OFA rat at 5 mg/kg, iv; assay type: ADME, organism-based; parameters: time infinity, dose 5 mg/kg, route intravenous; settings: plasma
Summary of the method: (§1)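 Rats dosed either 5 mg/kg iv in 75% saline (0.9%)-25% PEG400 or 20 mg/kg po in 75% water-25% PEG400. OFA or Lewis rats were used depending on the compound. Values are averages of three animals. AUC is extrapolated to infinity. Oral bioavailability (F) comes from the po and iv exposures.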

[7] = Elimination half life in OFA rat at 5 mg/kg, iv; assay type: ADME, organism-based; parameters: dose 5 mg/kg, route intravenous; settings: in vivo, read-out: beta t1/2 (converted); summary of the method: as §1
[8] = Volume of distribution at steady state in OFA rat at 5 mg/kg, iv; assay type: ADME, organism-based; parameters: dose 5 mg/kg, route intravenous; settings: in vivo, read-out: Vdss; summary of the method: as §1
[9] = Tmax in OFA rat at 20 mg/kg, po; assay type: ADME, organism-based; parameters: dose 20 mg/kg, route oral; settings: in vivo; summary of the method: as §1
[10] = Cmax in OFA rat at 20 mg/kg, po; assay type: ADME, organism-based; parameters: dose 20 mg/kg, route oral; settings: in vivo; summary of the method: as §1
[11] = AUC (0 to infinity) in OFA rat at 20 mg/kg, po; assay type: ADME, organism-based; parameters: dose 20 mg/kg, route oral, time infinity; settings: plasma; summary of the method: as §1
[12] = Oral bioavailability in OFA rat at 20 mg/kg, po; assay type: ADME, organism-based; settings: in vivo; summary of the method: as §1
[13] = biological target: Glycogen synthase kinase-3 beta (Homo sapiens, UniProt P49841); assay: Inhibition of human recombinant GSK3-beta
[14] = biological target: Tyrosine-protein kinase JAK3 (Homo sapiens, UniProt P52333); assay: Inhibition of human recombinant JAK3
[15] = Inhibition of human recombinant PKA
[16] = biological target: Vascular endothelial growth factor receptor 3 (Homo sapiens, UniProt P35916); assay: Inhibition of human recombinant Flt4
[17] = biological target: Tyrosine-protein kinase Fyn (Homo sapiens, UniProt P06241); assay: Inhibition of human recombinant Fyn
[18] = biological target: Focal adhesion kinase 1 (Homo sapiens, UniProt Q05397); assay: Inhibition of human recombinant FAK
[19] = biological target: Tyrosine-protein kinase receptor UFO (Homo sapiens, UniProt P30530); assay: Inhibition of human recombinant Axl
[20] = biological target: ALK tyrosine kinase receptor (Homo sapiens, UniProt Q9UM73); assay: Inhibition of human recombinant Alk
[21] = biological target: RAC-alpha serine/threonine-protein kinase (Homo sapiens, UniProt P31749); assay: Inhibition of human recombinant Akt1
[22] = biological target: Tyrosine-protein kinase BTK (Homo sapiens, UniProt Q06187); assay: Inhibition of human recombinant Btk
[23] = biological target: Ephrin type-B receptor 4 (Homo sapiens, UniProt P54760); assay: Inhibition of human recombinant EphB4
[24] = biological target: Tyrosine-protein kinase HCK (Homo sapiens, UniProt P08631); assay: Inhibition of human recombinant Hck
[25] = biological target: Receptor tyrosine-protein kinase erbB-2 (Homo sapiens, UniProt P04626); assay: Inhibition of human recombinant HER2
[26] = biological target: Tyrosine-protein kinase JAK2 (Homo sapiens, UniProt O60674); assay: Inhibition of human recombinant JAK2
[27] = biological target: Mitogen-activated protein kinase 9 (Homo sapiens, UniProt P45984); assay: Inhibition of human recombinant JNK2
[28] = biological target: Mast/stem cell growth factor receptor Kit (Homo sapiens, UniProt P10721); assay: Inhibition of human recombinant Kit
[29] = biological target: Tyrosine-protein kinase Lck (Homo sapiens, UniProt P06239); assay: Inhibition of human recombinant Lck
[30] = biological target: Mitogen-activated protein kinase 14 (Homo sapiens, UniProt Q16539); assay: Inhibition of human recombinant p38alpha
[31] = biological target: Hepatocyte growth factor receptor (Homo sapiens, UniProt P08581); assay: Inhibition of human recombinant Met
[32] = biological target: Serine/threonine-protein kinase PAK 2 (Homo sapiens, UniProt Q13177); assay: Inhibition of human recombinant PAK2
[33] = biological target: Phosphatidylinositol 4,5-bisphosphate 3-kinase catalytic subunit alpha isoform (Homo sapiens, UniProt P42336); assay: Inhibition of human recombinant PI3Kalpha
[34] = biological target: Phosphatidylinositol 4,5-bisphosphate 3-kinase catalytic subunit beta isoform (Homo sapiens, UniProt P42338); assay: Inhibition of human recombinant PI3Kbeta
[35] = biological target: Phosphatidylinositol 4,5-bisphosphate 3-kinase catalytic subunit delta isoform (Homo sapiens, UniProt O00329); assay: Inhibition of human recombinant PI3Kdelta
[36] = biological target: Proto-oncogene tyrosine-protein kinase receptor Ret (Homo sapiens, UniProt P07949); assay: Inhibition of human recombinant Ret
[37] = biological target: Rho-associated protein kinase 1 (Homo sapiens, UniProt Q13464); assay: Inhibition of human recombinant ROCK1
[38] = biological target: Rho-associated protein kinase 2 (Homo sapiens, UniProt O75116); assay: Inhibition of human recombinant ROCK2
[39] = biological target: Tyrosine-protein kinase SYK (Homo sapiens, UniProt P43405); assay: Inhibition of human recombinant Syk
[40] = cells; settings: Homo sapiens, Jurkat
[41] = tested on: Splenocyte; assay: cells; settings: Mus musculus, BALB/c
[42] = cells; settings: Homo sapiens, Splenocyte

Sequence of Receptor tyrosine-protein kinase erbB-2 (P04626 whole entry): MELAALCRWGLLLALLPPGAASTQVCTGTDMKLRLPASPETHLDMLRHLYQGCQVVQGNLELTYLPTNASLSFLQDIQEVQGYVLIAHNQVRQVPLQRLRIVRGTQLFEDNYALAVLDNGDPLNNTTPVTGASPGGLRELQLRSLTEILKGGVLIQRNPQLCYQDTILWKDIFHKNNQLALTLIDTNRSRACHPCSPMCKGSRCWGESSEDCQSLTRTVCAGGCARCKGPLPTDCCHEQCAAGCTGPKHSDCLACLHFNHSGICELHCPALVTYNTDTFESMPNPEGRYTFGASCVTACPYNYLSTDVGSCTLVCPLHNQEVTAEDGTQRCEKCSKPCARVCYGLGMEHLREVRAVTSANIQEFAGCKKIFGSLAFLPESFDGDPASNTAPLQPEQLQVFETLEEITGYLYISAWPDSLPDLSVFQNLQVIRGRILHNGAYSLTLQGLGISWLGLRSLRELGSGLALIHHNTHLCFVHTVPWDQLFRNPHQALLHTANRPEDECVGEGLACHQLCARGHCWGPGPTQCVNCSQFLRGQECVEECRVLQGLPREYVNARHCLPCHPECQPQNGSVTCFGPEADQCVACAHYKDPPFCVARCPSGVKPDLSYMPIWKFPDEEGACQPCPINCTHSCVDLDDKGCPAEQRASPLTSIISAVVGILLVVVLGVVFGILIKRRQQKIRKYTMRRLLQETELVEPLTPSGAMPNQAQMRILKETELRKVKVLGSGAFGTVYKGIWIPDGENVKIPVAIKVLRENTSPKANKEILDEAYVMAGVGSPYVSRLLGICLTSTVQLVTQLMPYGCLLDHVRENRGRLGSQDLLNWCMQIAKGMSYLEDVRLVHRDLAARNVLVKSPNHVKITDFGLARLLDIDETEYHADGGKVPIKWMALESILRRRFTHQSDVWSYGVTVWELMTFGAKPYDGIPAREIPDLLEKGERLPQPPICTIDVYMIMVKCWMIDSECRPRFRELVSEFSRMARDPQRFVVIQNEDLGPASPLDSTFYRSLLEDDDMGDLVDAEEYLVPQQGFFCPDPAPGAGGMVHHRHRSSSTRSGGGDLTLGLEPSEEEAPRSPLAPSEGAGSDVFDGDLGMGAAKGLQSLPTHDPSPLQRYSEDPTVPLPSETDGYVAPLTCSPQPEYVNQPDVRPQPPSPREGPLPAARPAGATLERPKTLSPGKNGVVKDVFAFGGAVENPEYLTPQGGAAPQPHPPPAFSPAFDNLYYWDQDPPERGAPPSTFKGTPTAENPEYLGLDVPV
Sequence of Rho-associated protein kinase 1 (Q13464 whole entry): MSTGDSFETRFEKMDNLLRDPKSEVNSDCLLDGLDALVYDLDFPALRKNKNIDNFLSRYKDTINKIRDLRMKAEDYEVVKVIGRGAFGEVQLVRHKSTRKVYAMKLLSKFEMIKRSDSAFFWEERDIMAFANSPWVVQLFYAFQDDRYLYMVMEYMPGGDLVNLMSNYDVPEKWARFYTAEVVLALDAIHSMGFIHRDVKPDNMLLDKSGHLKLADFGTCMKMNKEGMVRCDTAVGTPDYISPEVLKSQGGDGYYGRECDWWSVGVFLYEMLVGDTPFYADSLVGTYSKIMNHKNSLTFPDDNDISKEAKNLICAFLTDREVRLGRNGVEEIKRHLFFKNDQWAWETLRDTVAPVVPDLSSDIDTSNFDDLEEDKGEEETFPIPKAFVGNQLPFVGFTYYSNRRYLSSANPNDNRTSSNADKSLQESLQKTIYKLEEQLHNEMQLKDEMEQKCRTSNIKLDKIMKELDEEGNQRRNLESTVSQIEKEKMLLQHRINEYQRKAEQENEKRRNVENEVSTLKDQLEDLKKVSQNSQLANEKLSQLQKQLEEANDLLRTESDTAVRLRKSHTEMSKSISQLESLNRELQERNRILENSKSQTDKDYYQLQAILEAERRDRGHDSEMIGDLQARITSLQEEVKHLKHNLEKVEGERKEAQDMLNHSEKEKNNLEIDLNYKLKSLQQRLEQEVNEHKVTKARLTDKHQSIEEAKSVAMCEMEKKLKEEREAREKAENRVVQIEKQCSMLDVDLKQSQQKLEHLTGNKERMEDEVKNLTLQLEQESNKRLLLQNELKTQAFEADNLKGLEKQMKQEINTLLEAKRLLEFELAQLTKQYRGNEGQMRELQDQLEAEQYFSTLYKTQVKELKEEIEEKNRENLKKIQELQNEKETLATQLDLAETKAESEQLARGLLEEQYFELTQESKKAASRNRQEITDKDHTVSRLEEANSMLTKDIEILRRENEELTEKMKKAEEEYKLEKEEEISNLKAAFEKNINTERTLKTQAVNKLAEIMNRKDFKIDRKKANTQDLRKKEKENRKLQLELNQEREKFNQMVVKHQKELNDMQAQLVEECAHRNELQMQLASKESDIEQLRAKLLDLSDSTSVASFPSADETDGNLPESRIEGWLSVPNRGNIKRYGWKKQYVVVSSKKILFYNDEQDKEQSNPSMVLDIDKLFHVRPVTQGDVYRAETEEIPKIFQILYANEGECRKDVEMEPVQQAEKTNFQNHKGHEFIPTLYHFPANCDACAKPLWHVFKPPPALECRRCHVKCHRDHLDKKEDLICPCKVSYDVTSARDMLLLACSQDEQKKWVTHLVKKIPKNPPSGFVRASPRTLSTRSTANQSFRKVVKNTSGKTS
Sequence of Mitogen-activated protein kinase 9 (P45984 whole entry): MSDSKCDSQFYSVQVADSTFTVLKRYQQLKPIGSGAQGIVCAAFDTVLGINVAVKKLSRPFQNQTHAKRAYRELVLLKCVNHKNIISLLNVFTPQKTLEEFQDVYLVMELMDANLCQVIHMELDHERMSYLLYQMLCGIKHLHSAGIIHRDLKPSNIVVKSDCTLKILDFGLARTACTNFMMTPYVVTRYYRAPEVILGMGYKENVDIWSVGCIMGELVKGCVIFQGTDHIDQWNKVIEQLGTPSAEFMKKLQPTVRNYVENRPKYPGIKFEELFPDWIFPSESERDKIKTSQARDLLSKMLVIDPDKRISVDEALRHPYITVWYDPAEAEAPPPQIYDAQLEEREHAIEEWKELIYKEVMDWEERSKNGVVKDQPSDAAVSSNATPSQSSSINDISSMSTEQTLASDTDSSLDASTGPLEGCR
Sequence of Glycogen synthase kinase-3 beta (P49841 whole entry): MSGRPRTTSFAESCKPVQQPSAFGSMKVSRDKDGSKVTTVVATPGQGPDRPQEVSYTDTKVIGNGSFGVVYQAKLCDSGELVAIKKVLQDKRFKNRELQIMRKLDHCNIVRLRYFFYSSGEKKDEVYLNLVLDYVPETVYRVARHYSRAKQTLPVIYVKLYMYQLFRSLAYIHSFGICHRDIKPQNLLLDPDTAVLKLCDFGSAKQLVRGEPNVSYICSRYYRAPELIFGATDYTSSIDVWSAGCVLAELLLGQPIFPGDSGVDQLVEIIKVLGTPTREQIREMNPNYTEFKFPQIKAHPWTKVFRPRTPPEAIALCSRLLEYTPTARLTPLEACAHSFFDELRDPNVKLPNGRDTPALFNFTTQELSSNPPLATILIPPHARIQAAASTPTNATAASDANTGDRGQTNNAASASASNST
Sequence of Hepatocyte growth factor receptor (P08581 whole entry): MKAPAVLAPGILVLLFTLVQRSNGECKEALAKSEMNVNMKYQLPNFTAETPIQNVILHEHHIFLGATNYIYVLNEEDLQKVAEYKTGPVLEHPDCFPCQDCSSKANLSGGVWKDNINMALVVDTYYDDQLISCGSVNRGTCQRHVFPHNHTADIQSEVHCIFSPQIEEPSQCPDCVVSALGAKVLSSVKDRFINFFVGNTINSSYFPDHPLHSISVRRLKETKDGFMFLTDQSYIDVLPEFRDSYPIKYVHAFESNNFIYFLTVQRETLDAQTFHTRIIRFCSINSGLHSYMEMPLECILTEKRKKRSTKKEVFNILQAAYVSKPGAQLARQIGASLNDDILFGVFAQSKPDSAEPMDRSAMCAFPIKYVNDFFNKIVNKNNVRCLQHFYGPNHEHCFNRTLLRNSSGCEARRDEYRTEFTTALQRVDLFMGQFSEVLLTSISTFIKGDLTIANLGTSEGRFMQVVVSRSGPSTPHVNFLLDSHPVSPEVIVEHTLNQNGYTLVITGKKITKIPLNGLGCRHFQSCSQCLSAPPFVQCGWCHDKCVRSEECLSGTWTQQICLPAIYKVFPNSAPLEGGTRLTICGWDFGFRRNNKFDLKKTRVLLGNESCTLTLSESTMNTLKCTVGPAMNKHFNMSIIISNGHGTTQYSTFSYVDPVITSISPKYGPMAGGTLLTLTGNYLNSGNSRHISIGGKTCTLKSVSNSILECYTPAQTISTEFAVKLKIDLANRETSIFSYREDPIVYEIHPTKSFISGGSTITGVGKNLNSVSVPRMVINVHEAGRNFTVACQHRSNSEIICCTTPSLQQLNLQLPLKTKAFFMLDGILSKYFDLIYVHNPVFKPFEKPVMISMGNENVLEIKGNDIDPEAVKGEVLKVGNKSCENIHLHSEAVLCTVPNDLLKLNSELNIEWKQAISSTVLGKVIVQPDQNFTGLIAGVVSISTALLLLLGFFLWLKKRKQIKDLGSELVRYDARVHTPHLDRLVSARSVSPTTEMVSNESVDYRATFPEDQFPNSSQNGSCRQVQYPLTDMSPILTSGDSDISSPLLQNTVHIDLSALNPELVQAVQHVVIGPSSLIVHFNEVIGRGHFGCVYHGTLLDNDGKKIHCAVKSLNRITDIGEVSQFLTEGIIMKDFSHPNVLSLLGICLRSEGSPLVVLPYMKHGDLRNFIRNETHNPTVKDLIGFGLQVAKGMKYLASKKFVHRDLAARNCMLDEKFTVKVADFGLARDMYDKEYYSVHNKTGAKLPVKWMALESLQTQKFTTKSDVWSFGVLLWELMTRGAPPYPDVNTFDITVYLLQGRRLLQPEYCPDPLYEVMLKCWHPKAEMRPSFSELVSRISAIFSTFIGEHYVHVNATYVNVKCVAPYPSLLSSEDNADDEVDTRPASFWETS

`CN1CCN(c2nc(C3=C(c4c[nH]c5ccccc45)C(=O)NC3=O)c3ccccc3n2)CC1` [SOTRASTAURIN] gave an IC50 [1] of 0.0062 µM, an IC50 [2] of 0.001 µM and a pKa [3] of 7.4. For the same molecule, the Activity [4] was “Active”, the Activity [5] was “Active” and the AUC(0-inf) [6] was 1630 ng·h/mL. The half-life [7] was 3.2 h, the Vd [8] was 6.5 L/kg and the Tmax [9] was 0.5 h. It also gave a Cmax [10] of 622 ng/mL, an AUC(0-inf) [11] of 2210 ng·h/mL and a bioavailability [12] of 34%. It also gave an IC50 [13] of 0.87 µM, an IC50 [14] of 1.5 µM and an IC50 [15] of 3.4 µM. It also gave an IC50 [16] of 4.6 µM, an IC50 [17] of 5.5 µM and an IC50 [18] of 8.3 µM. It also gave an IC50 [19] of 9.1 µM, an IC50 [20] greater than 10 µM and an IC50 [21] greater than 10 µM. It also gave an IC50 [22] greater than 10 µM, an IC50 [23] greater than 10 µM and an IC50 [24] greater than 10 µM. It also gave an IC50 [25] greater than 10 µM, an IC50 [26] greater than 10 µM and an IC50 [27] greater than 10 µM. For the same molecule, the IC50 [28] was greater than 10 µM, the IC50 [29] was greater than 10 µM and the IC50 [30] was greater than 10 µM. The IC50 [31] was greater than 10 µM, the IC50 [32] was greater than 10 µM and the IC50 [33] was greater than 10 µM. The IC50 [34] was greater than 10 µM, the IC50 [35] was greater than 10 µM and the IC50 [36] was greater than 10 µM. The IC50 [37] was greater than 10 µM, the IC50 [38] was greater than 10 µM and the IC50 [39] was greater than 10 µM. The IC50 [40] was 0.054 µM, the IC50 [41] was 0.128 µM and the IC50 [42] was 0.034 µM.
